Calls of active or inactive are those of the source. The calls are words filed in the database; no cut-off is given here.
Legend:
[1] = biological target: T1, Glycogen phosphorylase, muscle form (Oryctolagus cuniculus, UniProt P00489); assay: Inhibition of rabbit muscle glycogen phosphorylase-b assessed as release of inorganic phosphate using glucose-1-phosphate as substrate in presence of AMP and glycogen by spectrophotometric method
T1 sequence (P00489 whole entry): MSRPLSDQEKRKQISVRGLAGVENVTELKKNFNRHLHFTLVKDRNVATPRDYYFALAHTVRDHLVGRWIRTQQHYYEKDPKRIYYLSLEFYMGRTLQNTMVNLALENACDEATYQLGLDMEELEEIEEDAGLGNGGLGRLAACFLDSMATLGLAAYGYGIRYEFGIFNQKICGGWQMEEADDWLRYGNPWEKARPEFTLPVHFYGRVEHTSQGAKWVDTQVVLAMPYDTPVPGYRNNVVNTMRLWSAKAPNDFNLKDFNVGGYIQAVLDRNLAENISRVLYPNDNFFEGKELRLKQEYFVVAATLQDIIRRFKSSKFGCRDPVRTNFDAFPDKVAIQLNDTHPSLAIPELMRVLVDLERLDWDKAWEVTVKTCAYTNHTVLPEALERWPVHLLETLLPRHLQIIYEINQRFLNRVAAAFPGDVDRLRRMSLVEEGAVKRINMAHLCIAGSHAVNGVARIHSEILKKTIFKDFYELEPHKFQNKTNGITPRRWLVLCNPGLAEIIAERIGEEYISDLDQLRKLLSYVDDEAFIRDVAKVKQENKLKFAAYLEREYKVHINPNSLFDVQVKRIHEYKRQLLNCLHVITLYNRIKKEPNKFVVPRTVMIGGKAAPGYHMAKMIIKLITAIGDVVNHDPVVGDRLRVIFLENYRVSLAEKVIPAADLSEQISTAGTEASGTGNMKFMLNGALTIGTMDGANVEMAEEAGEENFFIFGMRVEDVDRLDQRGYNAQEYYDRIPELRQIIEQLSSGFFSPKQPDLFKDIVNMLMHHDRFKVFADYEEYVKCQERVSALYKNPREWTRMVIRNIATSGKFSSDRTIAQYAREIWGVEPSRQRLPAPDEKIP
How it was run: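 GPb was purified from rabbit skeletal muscle and used at 3 μg/mL at 30 °C, synthesis direction. Medium was 30 mM imidazole/HCl pH 6.8, 60 mM KCl, 0.6 mM EDTA, 0.6 mM DTT, 0.2% w/v glycogen and 1 mM AMP, with Glc-1-P and inhibitor varied. Initial rates came from pseudo-first-order constants of spectrophotometric phosphate release at five time points, fitted by non-linear regression.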

[2] = biological target: T2, Glycogen phosphorylase, liver form (Homo sapiens, UniProt P06737); assay: Inhibition of human liver glycogen phosphorylase-a assessed as release of inorganic phosphate using glucose-1-phosphate as substrate in presence of glycogen by spectrophotometric method
T2 sequence (P06737 whole entry): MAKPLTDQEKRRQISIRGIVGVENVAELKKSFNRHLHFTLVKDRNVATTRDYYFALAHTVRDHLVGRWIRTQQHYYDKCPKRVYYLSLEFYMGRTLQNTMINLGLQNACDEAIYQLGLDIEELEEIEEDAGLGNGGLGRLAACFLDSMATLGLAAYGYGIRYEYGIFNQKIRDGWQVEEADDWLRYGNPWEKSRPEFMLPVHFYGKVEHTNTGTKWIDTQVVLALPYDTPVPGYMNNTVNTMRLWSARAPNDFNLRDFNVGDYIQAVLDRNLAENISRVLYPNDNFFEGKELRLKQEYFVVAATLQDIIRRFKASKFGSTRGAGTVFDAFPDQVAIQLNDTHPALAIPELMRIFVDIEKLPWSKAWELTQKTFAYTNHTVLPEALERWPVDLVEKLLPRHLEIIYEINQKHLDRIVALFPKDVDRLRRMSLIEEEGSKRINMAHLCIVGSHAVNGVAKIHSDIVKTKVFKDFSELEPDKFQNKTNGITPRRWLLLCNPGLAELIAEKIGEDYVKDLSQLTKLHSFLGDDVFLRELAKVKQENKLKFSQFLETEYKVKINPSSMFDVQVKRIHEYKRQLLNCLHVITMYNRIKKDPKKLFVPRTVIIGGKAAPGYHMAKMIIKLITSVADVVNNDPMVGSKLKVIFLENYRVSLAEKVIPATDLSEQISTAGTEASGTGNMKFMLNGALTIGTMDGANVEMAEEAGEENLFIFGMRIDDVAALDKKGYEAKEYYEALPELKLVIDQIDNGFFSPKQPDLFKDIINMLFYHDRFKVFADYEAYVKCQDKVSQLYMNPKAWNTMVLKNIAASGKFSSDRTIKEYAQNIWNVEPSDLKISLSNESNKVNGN
How it was run: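 Human liver GPa (1 μg/mL) assayed at 30 °C toward glycogen synthesis in 30 mM imidazole/HCl pH 6.8 with 60 mM KCl, 0.6 mM EDTA, 0.6 mM DTT, 0.2% w/v glycogen, no AMP, and varied Glc-1-P and inhibitor. Orthophosphate release was read spectrophotometrically at five time points; kinetic parameters were fitted by non-linear regression.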

[3] = biological target: T1, Glycogen phosphorylase, muscle form; assay: Inhibition of rabbit muscle glycogen phosphorylase-a assessed as release of inorganic phosphate using glucose-1-phosphate as substrate in presence of glycogen by spectrophotometric method
How it was run: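 Rabbit muscle GPa was made by phosphorylating purified rabbit skeletal muscle GPb and used at 3 μg/mL, without AMP. Buffer was 30 mM imidazole/HCl pH 6.8 with 60 mM KCl, 0.6 mM EDTA, 0.6 mM DTT and 0.2% w/v glycogen, with varied Glc-1-P and inhibitor, at 30 °C. Phosphate release was measured spectrophotometrically at five intervals, and data were fitted non-linearly.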

[4] = Inhibition of glycogen phosphorylase (unknown origin); set-up: species or system Homo sapiens
[5] = biological target: T3, Glycogen phosphorylase, muscle form (Oryctolagus cuniculus) (UniProt P00489); assay: Inhibition of rabbit muscle glycogen phosphorylase-b at 625 uM assessed as release of inorganic phosphate using glucose-1-phosphate as substrate in presence of AMP and glycogen by spectrophotometric method
T3 sequence (whole entry): T1 sequence (P00489 whole entry)

SMILES	Ki [1] [µM]	Ki [2] [µM]	Ki [3] [µM]	Ki [4] [µM]	inhibition [5]
OC[C@H]1O[C@@H](c2nc(-c3cccc(-c4ccccc4)c3)n[nH]2)[C@H](O)[C@@H](O)[C@@H]1O	68.2	–	–	–	–
OC[C@H]1O[C@@H](c2nc(-c3ccc(-c4ccccc4)cc3)n[nH]2)[C@H](O)[C@@H](O)[C@@H]1O	2.38	2.23	2.09	–	–
O=C(O)c1ccc2cc(-c3n[nH]c([C@@H]4O[C@H](CO)[C@@H](O)[C@H](O)[C@H]4O)n3)ccc2c1	5.05	3.88	0.78	–	–
O=C(O)c1ccc(-c2ccc(-c3n[nH]c([C@@H]4O[C@H](CO)[C@@H](O)[C@H](O)[C@H]4O)n3)cc2)cc1	4.42	2.67	0.98	–	–
OC[C@H]1O[C@@H](c2nc(-c3ccc4c(c3)Cc3ccccc3-4)n[nH]2)[C@H](O)[C@@H](O)[C@@H]1O	1.19	2.02	0.84	–	–
OC[C@H]1O[C@@H](c2nc(-c3cccc4ccccc34)n[nH]2)[C@H](O)[C@@H](O)[C@@H]1O	11.5	8.91	3.38	–	–
OC[C@H]1O[C@@H](c2nc(-c3ccc4ccc5cccc6ccc3c4c56)n[nH]2)[C@H](O)[C@@H](O)[C@@H]1O	> 1500	–	–	–	–
OC[C@H]1O[C@@H](c2nc(-c3ccc4cc5ccccc5cc4c3)n[nH]2)[C@H](O)[C@@H](O)[C@@H]1O	20	–	–	–	–
NS(=O)(=O)c1ccc(-c2n[nH]c([C@@H]3O[C@H](CO)[C@@H](O)[C@H](O)[C@H]3O)n2)cc1	98.2	–	–	–	–
CN(C)/C=N/S(=O)(=O)c1ccc(-c2n[nH]c([C@@H]3O[C@H](CO)[C@@H](O)[C@H](O)[C@H]3O)n2)cc1	–	–	–	–	inactive

Source: ChEMBL document CHEMBL4145546, “A multidisciplinary study of 3-(β-d-glucopyranosyl)-5-substituted-1,2,4-triazole derivatives as glycogen phosphorylase inhibitors: Computation, synthesis, crystallography and kinetics reveal new potent inhibitors” (Eur J Med Chem, 2018)
